This is an account of results in ChEMBL document CHEMBL1649458, “Antibiotic resistance in Pseudomonas aeruginosa strains with increased mutation frequency due to inactivation of the DNA oxidative repair system” (2009).

Values after ≈ are worked out from the molar mass of the structure shown. Active and inactive are the calls of the source. The calls are words filed in the database; no cut-off is given here.

Test [1] deals with Pseudomonas aeruginosa. As to the kind of experiment: Antimicrobial activity against Pseudomonas aeruginosa PAO1 assessed as microbial doubling time. It is filed as functional. An outline of the steps:
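Overnight LB cultures diluted to OD600 0.01 in LB and grown at 37°C. OD600 read every 20 min until stationary phase. OD600 plotted against time on a semilog scale, and doubling time taken from the slope of the straight exponential-phase segment. Value is the mean of three separate cultures ± standard deviation.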

The test system of test [2] is Pseudomonas aeruginosa. Briefly: Antimicrobial activity against Pseudomonas aeruginosa PAO1 harboring DNA oxidative repair system deltamutY::Gm mutant gene by Etest. It is filed as functional. The procedure, abridged: (§1)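 MICs by Etest per manufacturer's instructions on P. aeruginosa strains grown in LB; plates incubated at 37°C.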
Test [3] has as its system Pseudomonas aeruginosa. As to the kind of experiment: Antimicrobial activity against Pseudomonas aeruginosa PAO1 harboring DNA oxidative repair system deltamutM::Gm mutant gene by Etest. The class given is functional. An outline of the steps:
as §1

The test system of test [4] is Pseudomonas aeruginosa. Briefly: Antimicrobial activity against Pseudomonas aeruginosa PAO1 harboring DNA oxidative repair system deltamutT::Gm mutant gene by Etest. It is filed as functional. The procedure, abridged: as §1
For test [5], the system named is Pseudomonas aeruginosa. As to the kind of experiment: Antimicrobial activity against Pseudomonas aeruginosa PAO1 harboring DNA oxidative repair system […] mutant gene complemented with wild type DNA oxidative repair system mutY gene. The class given is functional, organism-based.
The subject of test [6] is Pseudomonas aeruginosa. Briefly: Antimicrobial activity against Pseudomonas aeruginosa PAO1 harboring DNA oxidative repair system deltamutY::Gm mutant gene assessed as doubling time. The class given is functional. The procedure, abridged:
(§2)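 Overnight LB cultures adjusted to OD600 0.01 and grown at 37°C; OD600 read every 20 min to stationary phase. Doubling time taken from the slope of the exponential phase on a semilog plot; mean ± SD of three individual cultures.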

Test [7] relates to Pseudomonas aeruginosa. As to the kind of experiment: Antimicrobial activity against Pseudomonas aeruginosa PAO1 harboring DNA oxidative repair system deltamutT::Gm mutant gene assessed as doubling time. The class given is functional. An outline of the steps:
as §2

The subject of test [8] is Pseudomonas aeruginosa. As to the kind of experiment: Antimicrobial activity against Pseudomonas aeruginosa PAO1 by Etest. It is filed as functional. An outline of the steps: as §1
Test [9] relates to Pseudomonas aeruginosa. Briefly: Antimicrobial activity against Pseudomonas aeruginosa PAO1 harboring DNA oxidative repair system deltamutM::Gm mutant gene assessed as doubling time. The class given is functional. An outline of the steps: as §2
The test system of test [10] is Pseudomonas aeruginosa. Briefly: Antimicrobial activity against Pseudomonas aeruginosa PAO1 harboring DNA oxidative repair system mutY mutant gene complemented with wild type DNA oxidative repair system mutY gene. The class given is functional, organism-based.
For test [11], the system named is Pseudomonas aeruginosa. Briefly: Antimicrobial activity against Pseudomonas aeruginosa PAO1 harboring DNA oxidative repair system mutY mutant gene selected in presence of ciprofloxacin by Etest. It is filed as functional. The procedure, abridged:
(§3)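 Resistant colonies picked from population-analysis plates (5% blood agar with twofold antibiotic dilutions) and passaged three times in antibiotic-free LB before Etest MIC determination. MIC is the mean of four colonies, two successive determinations per colony; PAO1 after tobramycin selection is the mean of two colonies.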

For test [12], the system named is Pseudomonas aeruginosa. As to the kind of experiment: Antimicrobial activity against Pseudomonas aeruginosa PAO1 harboring DNA oxidative repair system mutY mutant gene selected in presence of Ceftazidime by Etest. The class given is functional. The procedure, abridged:
as §3

Test [13] has as its system Pseudomonas aeruginosa. As to the kind of experiment: Antimicrobial activity against Pseudomonas aeruginosa PAO1 harboring DNA oxidative repair system mutM mutant gene selected in presence of tobramycin by Etest. It is filed as functional. An outline of the steps:
as §3

The test system of test [14] is Pseudomonas aeruginosa. Briefly: Antimicrobial activity against Pseudomonas aeruginosa PAO1 harboring DNA oxidative repair system mutT mutant gene selected in presence of ciprofloxacin by Etest. It is filed as functional. An outline of the steps: as §3
Test [15] concerns Pseudomonas aeruginosa. Briefly: Antimicrobial activity against Pseudomonas aeruginosa PAO1 harboring DNA oxidative repair system mutT mutant gene selected in presence of tobramycin by Etest. It is filed as functional. An outline of the steps:
as §3

The test system of test [16] is Pseudomonas aeruginosa. Briefly: Antimicrobial activity against Pseudomonas aeruginosa PAO1 harboring DNA oxidative repair system mutM mutant gene selected in presence of ciprofloxacin by Etest. The class given is functional. The procedure, abridged:
as §3

Test [17] has as its system Pseudomonas aeruginosa. As to the kind of experiment: Antimicrobial activity against Pseudomonas aeruginosa PAO1 harboring DNA oxidative repair system mutY mutant gene selected in presence of tobramycin by Etest. The class given is functional. An outline of the steps: as §3
Test [18] relates to Pseudomonas aeruginosa. Briefly: Antimicrobial activity against Pseudomonas aeruginosa PAO1 selected in presence of ciprofloxacin by Etest. It is filed as functional. An outline of the steps:
as §3

Test [19] relates to Pseudomonas aeruginosa. As to the kind of experiment: Antimicrobial activity against Pseudomonas aeruginosa PAO1 harboring DNA oxidative repair system mutM mutant gene selected in presence of Ceftazidime by Etest. The class given is functional. An outline of the steps:
as §3

Test [20] has as its system Pseudomonas aeruginosa. Briefly: Antimicrobial activity against Pseudomonas aeruginosa PAO1 selected in presence of tobramycin by Etest. The class given is functional. An outline of the steps: as §3
Test [21] deals with Pseudomonas aeruginosa. As to the kind of experiment: Antimicrobial activity against Pseudomonas aeruginosa PAO1 selected in presence of Ceftazidime by Etest. It is filed as functional. An outline of the steps: as §3
Test [22] concerns Pseudomonas aeruginosa. As to the kind of experiment: Antimicrobial activity against Pseudomonas aeruginosa PAO1 harboring DNA oxidative repair system mutT mutant gene selected in presence of Ceftazidime by Etest. The class given is functional. An outline of the steps: as §3
For test [23], the system named is Pseudomonas aeruginosa. Briefly: Selectivity ratio of MIC for Pseudomonas aeruginosa PAO1 harboring DNA oxidative repair system mutT mutant gene selected in presence of tobramycin to MIC for Pseudomonas aeruginosa PAO1 harboring DNA oxidative repair system mutT mutant gene. It is filed as functional.
Test [24] relates to Pseudomonas aeruginosa. As to the kind of experiment: Selectivity ratio of MIC for Pseudomonas aeruginosa PAO1 harboring DNA oxidative repair system mutY mutant gene selected in presence of tobramycin to MIC for Pseudomonas aeruginosa PAO1 harboring DNA oxidative repair system mutY mutant gene. The class given is functional.
Test [25] relates to Pseudomonas aeruginosa. As to the kind of experiment: Antimicrobial activity against Pseudomonas aeruginosa PAO1 harboring DNA oxidative repair system mutT mutant gene complemented with wild type DNA oxidative repair system mutT gene. It is filed as functional, organism-based.

As usually defined, the MIC is the lowest concentration found to suppress growth. As to `C[C@H]1[C@H](NC(=O)/C(=N\OC(C)(C)C(=O)O)c2csc(N)n2)C(=O)N1S(=O)(=O)O` [AZTREONAM], the Time in test [1] was determined as 26 min; in test [6], 25.7 min; in test [7], 27.7 min; in [9], 27.3 min. The minimal inhibitory concentration (MIC) in [2] amounted to 1 µg/mL (≈ 2.3 µM); in [3], 1.5 µg/mL (≈ 3.44 µM); in [4] it was 1.5 µg/mL (≈ 3.44 µM); in test [8], 1.5 µg/mL (≈ 3.44 µM). Also, the outcome in [5] and in [10] was Active.

Consider `CC(C)(O/N=C(\C(=O)N[C@@H]1C(=O)N2C(C(=O)[O-])=C(C[n+]3ccccc3)CS[C@H]12)c1csc(N)n1)C(=O)O` [CEFTAZIDIME], for which the Time is given as 26 min in [1], 25.7 min in test [6], 27.7 min in test [7] and 27.3 min in test [9]. Also, the MIC was found to be 0.47 µg/mL in [11]; 18 µg/mL in [12]; 0.63 µg/mL in test [13]; 1.5 µg/mL (≈ 2.74 µM) in [2]; 0.44 µg/mL in test [14]; 0.38 µg/mL in test [15]. Further, the MIC in test [16] turned out to be 0.44 µg/mL; in test [17] it was 0.69 µg/mL; in test [3], 1.5 µg/mL (≈ 2.74 µM); in [18], 0.44 µg/mL; in test [4] it was 2 µg/mL (≈ 3.66 µM); in [19], 26 µg/mL. Besides, the MIC in [20] stood at 0.5 µg/mL; in [8] it was 2 µg/mL (≈ 3.66 µM); in test [21], 20 µg/mL; in test [22], 18 µg/mL.

With `O=C(N[C@H](CO)[C@H](O)c1ccc([N+](=O)[O-])cc1)C(Cl)Cl` [CHLORAMPHENICOL], the minimal inhibitory concentration (MIC) is 256 µg/mL in test [11]; 56 µg/mL in [13]; 256 µg/mL in test [14]; 20 µg/mL in test [15]; 256 µg/mL in test [16]; 86 µg/mL in [17]. Further, the MIC in test [18] was determined as 256 µg/mL; in test [20], 28 µg/mL. Further, the “fold change (FC)” value in test [23] was determined as 3; in [24], 2.

Regarding `O=C(O)c1cn(C2CC2)c2cc(N3CCNCC3)c(F)cc2c1=O` [CIPROFLOXACIN], the Time in [1] is 26 min; in test [6], 25.7 min; in test [7] it was 27.7 min; in test [9], 27.3 min. The MIC in test [11] turned out to be 0.75 µg/mL; in test [12], 0.17 µg/mL; in test [13], 0.11 µg/mL; in test [2], 0.19 µg/mL (≈ 0.573 µM); in test [14], 0.75 µg/mL; in test [15], 0.08 µg/mL. Besides, the minimal inhibitory concentration (MIC) in test [16] amounted to 0.88 µg/mL; in test [17], 0.16 µg/mL; in [3], 0.19 µg/mL (≈ 0.573 µM); in test [18], 0.75 µg/mL; in test [19] it was 0.13 µg/mL; in [20] it was 0.32 µg/mL. The MIC in [8] turned out to be 0.19 µg/mL (≈ 0.573 µM); in test [22], 0.16 µg/mL.

Take `CCN1CCN(C(=O)N[C@@H](C(=O)N[C@@H]2C(=O)N3[C@@H]2SC(C)(C)[C@@H]3C(=O)O)c2ccccc2)C(=O)C1=O` [PIPERACILLIN]: the Time stood at 26 min in test [1], 25.7 min in test [6], 27.7 min in test [7] and 27.3 min in [9]. In addition, the MIC in [2], in [3], in [4] and in [8] was 2 µg/mL (≈ 3.86 µM) throughout. For the same compound, the outcome in test [5] and in test [10] was Active.

Regarding `CN(C)[C@@H]1C(O)=C(C(N)=O)C(=O)[C@@]2(O)C(O)=C3C(=O)c4c(O)cccc4[C@@](C)(O)[C@H]3C[C@@H]12` [TETRACYCLINE], the MIC in [11] amounted to 256 µg/mL; in test [13], 18 µg/mL; in test [14], 256 µg/mL; in [15] it was 4.25 µg/mL; in test [16] it was 256 µg/mL; in test [17], 5.5 µg/mL. Besides, the MIC was 256 µg/mL in [18] and 10 µg/mL in test [20].

With `NC[C@H]1O[C@H](O[C@H]2[C@H](O)[C@@H](O[C@H]3O[C@H](CO)[C@@H](O)[C@H](N)[C@H]3O)[C@H](N)C[C@@H]2N)[C@H](N)C[C@@H]1O` [TOBRAMYCIN], the Time in test [1] is reported as 26 min; in test [6] it was 25.7 min; in test [7], 27.7 min; in test [9], 27.3 min. Besides, the MIC in test [11] stood at 1.37 µg/mL; in [12], 2 µg/mL; in test [13] it was 3.5 µg/mL; in test [2], 1.5 µg/mL (≈ 3.21 µM); in test [14] it was 1.25 µg/mL; in test [15] it was 0.9 µg/mL. Moreover, the MIC in [16] was 1.19 µg/mL; in test [17], 3.75 µg/mL; in [3], 1.5 µg/mL (≈ 3.21 µM); in test [18] it was 1.06 µg/mL; in test [4], 1.5 µg/mL (≈ 3.21 µM); in test [19] it was 2 µg/mL. For the same compound, the MIC in test [20] was 6 µg/mL; in [8] it was 1.5 µg/mL (≈ 3.21 µM); in test [21] it was 1.75 µg/mL; in [22] it was 2 µg/mL. The outcome in test [25], in test [5] and in test [10] was Active.
